The results in this text go back to ChEMBL document CHEMBL1126785, “Peptidomimetic HIV protease inhibitors: phosphate prodrugs with improved biological activities” (J Med Chem, 1993).

Assay [1] concerns the target Human immunodeficiency virus type 1 protease (Human immunodeficiency virus 1, UniProt Q72874). The assay is described as follows: Tested for inhibitory activity against HIV-1 protease. In short, it runs like this:
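Recombinant HIV-1 protease hydrolysing 2.5 mM synthetic octapeptide substrate H-Val-Ser-Gln-Asn-Tyr-Pro-Ile-Val-OH, with or without inhibitor. Run at 30 °C in 100 mM sodium acetate pH 5.5 with 10% glycerol, 5% ethylene glycol and 0.1% Nonidet P-40. Stopped after 30 min with 1% trifluoroacetic acid; hydrolysis quantified by HPLC.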

The test system of assay [2] is Human immunodeficiency virus 1. The experiment in a line: (§1) Tested for the inhibition of p24 production in HIV-1 IIIB infected human peripheral blood mononuclear cells (PBMC). It counts as functional. In short, it runs like this: (§2)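 Human PBMC (5×10^4 cells) were infected with HIV-1 IIIB at MOI 0.003 for 90 min. They were then kept in triplicate wells with continuous compound present for 7 days; compounds came from 10 mM DMSO stocks. Supernatant p24 was measured by ELISA. IC50 and IC90 were taken from linear regression on the linear part of the dose-response curve.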

Assay [3] deals with Human immunodeficiency virus 1. Described as §1. It counts as functional, organism-based. In short, it runs like this:
as §2

A value given as a limit tells only on which side of the number the result lay.

Usually Ki stands for a dissociation constant, usually derived from enzyme kinetics or from competition with a known ligand. The low end stands for a stronger hold on the target, the high end for a looser hold on the target. For orientation: IC90 means the concentration at which the effect reaches the 90% level. A higher IC90 goes with weaker potency. What is called IC50 is the concentration at which inhibition is half-maximal. Read a high IC50 as weaker potency.

In assay [1], `CC[C@H](C)[C@H](NC(=O)[C@H](C(C)C)[C@@H](O)[C@H](O)[C@H](CC1CCCCC1)NC(=O)[C@H](Cc1c[nH]cn1)NC(=O)COc1cccc2ccccc12)C(=O)NCc1ccccn1` had a Ki of less than 1 nM. This molecule had an IC90 in assay [2] of 223 nM. Also, the IC50 in assay [3] is 50.2 nM.
